The source made the active and inactive calls.
Tests used:
[1] = tested on: Mus musculus; assay: Antiallodynic activity in OF1 mouse partial sciatic nerve ligation model assessed as increase in mechanical threshold to pressure at 50 mg/kg, po after 90 mins by von Frey test; type: functional
Method in brief: (§1)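 PSNL in male OF1 mice (16–18 g): under isoflurane, a tight ligation placed around 33–50% of the right sciatic nerve. 50 mg/kg given by oral gavage in EtOH/0.5% methylcellulose (1.5/98.5). Paw withdrawal threshold (g) measured with von Frey filaments by up-down method before dosing and at 45, 90 and 150 min. n = 5–7 per group.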

[2] = tested on: Mus musculus; assay: Antihyperalgesic activity in OF1 mouse partial sciatic nerve ligation model assessed as increase in […] threshold to thermal stimuli at 50 mg/kg, po measured at 90 mins by planar test relative to control; type: functional
Method in brief: (§2)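 Male OF1 PSNL mice given 50 mg/kg orally in EtOH/0.5% methylcellulose in water (1.5/98.5). Thermal hyperalgesia assessed by plantar test as paw withdrawal to a thermal stimulus, expressed relative to the contralateral paw, at time points up to 150 min.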

[3] = tested on: Mus musculus; assay: Analgesic activity in OF1 mouse assessed as decrease in hindpaw licking at 50 mg/kg ,po administered 150 mins prior to formalin challenge by formalin test; type: functional; parameters: scale not given: the % may be the effect or the level left
Method in brief: (§3)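 Male OF1 mice, 25e32 g, 50 mg/kg given orally in ethanol/0.5% methylcellulose in water (1.5/98.5) before formalin. After 30 min adaptation, 20 µL of 5% formalin injected s.c. into the hindpaw. Licking/biting of the injected paw timed by stop-watch during the early phase (0–5 min). Analgesia (%) versus vehicle, n = 6–8 per group.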

[4] = tested on: Plasma; assay: Drug level in Sprague-Dawley rat plasma treated with 1-(1-{2-[(1-Ethoxycarbonyloxy-ethoxycarbonylmethyl)-carbamoyl]-3-phenyl-propyldisulfanylmethyl}-3-methylsulfanyl-propylcarbamoyloxy)-ethyl isobutyrate at 800 uM incubated for 1 to 60 mins by LC/MS analysis; type: ADME, cell-free
Method in brief: (§4)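 Prodrug at 800 µM final concentration incubated at 37 °C in male Sprague-Dawley rat plasma (heparin lithium; 66 mg protein/mL) for 1, 5, 15, 30 and 60 min. Reaction stopped with absolute EtOH. Parent and metabolites monitored by LC/MS, in triplicate.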

[5] = tested on: Mus musculus; assay: Antiallodynic activity in OF1 mouse partial sciatic nerve ligation model assessed as increase in mechanical threshold to pressure at 50 mg/kg, po after 45 mins by von Frey test; type: functional; method in brief: as §1
[6] = tested on: Mus musculus; assay: Analgesic activity in OF1 mouse assessed as decrease in hindpaw licking at 50 mg/kg ,po administered 90 mins prior to formalin challenge by formalin test; type: functional; parameters: scale not given: the % may be the effect or the level left; method in brief: as §3
[7] = tested on: Mus musculus; assay: Analgesic activity in OF1 mouse assessed as decrease in hindpaw licking at 50 mg/kg ,po administered 210 mins prior to formalin challenge by formalin test relative to control; type: functional, organism-based; method in brief: as §3
[8] = tested on: Mus musculus; assay: Antinociceptive activity in iv dosed OF1 mouse assessed as increase in jump latency by hot plate test; type: functional, organism-based
Method in brief: (§5)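 Hot plate in male OF1 mice. 10 mg/kg given iv in EtOH/Cremophor/H2O (1/1/8) or EtOH/Tween 80/H2O (1/1/8). Jump latency recorded with a 240 s cut-off over a time course. n = 6 per group.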

[9] = tested on: Mus musculus; assay: Antiallodynic activity in OF1 mouse partial sciatic nerve ligation model assessed as increase in mechanical threshold to pressure at 50 mg/kg, po after 150 mins by von Frey test; type: functional; method in brief: as §1
[10] = tested on: Mus musculus; assay: Antihyperalgesic activity in OF1 mouse partial sciatic nerve ligation model assessed as increase in […] threshold to thermal stimuli at 50 mg/kg, po measured upto 150 mins by planar test; type: functional, organism-based; method in brief: as §2
[11] = tested on: Mus musculus; assay: Antinociceptive activity in po dosed OF1 mouse assessed as increase in jump latency by hot plate test; type: functional, organism-based
Method in brief: (§6)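 Hot plate test in male OF1 mice (20–25 g). 150 mg/kg given per os in EtOH/PEG400/H2O (1/4/5). Jump latency recorded by stop-watch, cut-off 240 s, followed over time. Mean ± sem, n = 7–8 per group.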

[12] = biological target: Aminopeptidase N (Homo sapiens, UniProt P15144); assay: Inhibition of recombinant human Aminopeptidase N using L-Ala-beta-NA as substrate preincubated for 30 mins followed by substrate addition measured after 30 mins by fluorometry
[13] = tested on: Mus musculus; assay: Antiallodynic activity in po dosed OF1 mouse partial sciatic nerve ligation model assessed as increase in mechanical threshold to pressure at 25 mg/kg, po after 30 mins by von Frey test; type: functional
Method in brief: (§7)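 PSNL mice (male OF1, 16–18 g; partial sciatic ligation of 33–50% under isoflurane). Oral gavage at 12.5, 25 or 50 mg/kg in EtOH/0.5% methylcellulose (1.5/98.5). Von Frey up-down withdrawal thresholds measured on ipsilateral and contralateral paws before dosing and at 30, 60 and 120 min. Kruskal-Wallis with Dunn's test.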

[14] = tested on: Mus musculus; assay: Antiallodynic activity in po dosed OF1 mouse partial sciatic nerve ligation model assessed as increase in mechanical threshold to pressure after 30 mins by von Frey test; type: functional, organism-based; method in brief: as §7
[15] = tested on: Mus musculus; assay: Antiallodynic activity in OF1 mouse partial sciatic nerve ligation model assessed as increase in mechanical threshold to pressure at 50 mg/kg, po after 45 to 60 mins by von Frey test; type: functional, organism-based
[16] = tested on: Mus musculus; assay: Antiallodynic activity in po dosed OF1 mouse partial sciatic nerve ligation model assessed as increase in mechanical threshold to pressure at 25 mg/kg, po after 120 mins by von Frey test; type: functional; method in brief: as §7
[17] = tested on: Mus musculus; assay: Antiallodynic activity in po dosed OF1 mouse partial sciatic nerve ligation model assessed as increase in mechanical threshold to pressure after 60 mins by von Frey test; type: functional, organism-based; method in brief: as §7
[18] = tested on: Mus musculus; assay: Antiallodynic activity in po dosed OF1 mouse partial sciatic nerve ligation model assessed as increase in mechanical threshold to pressure after 120 mins by von Frey test; type: functional, organism-based; method in brief: as §7
[19] = tested on: Mus musculus; assay: Antiallodynic activity in po dosed OF1 mouse partial sciatic nerve ligation model assessed as increase in mechanical threshold to pressure at 25 mg/kg, po after 60 mins by von Frey test; type: functional; method in brief: as §7
[20] = tested on: Mus musculus; assay: Analgesic activity in OF1 mouse assessed as decrease in hindpaw licking at 50 mg/kg ,po administered 60 mins prior to formalin challenge by formalin test; type: functional; parameters: scale not given: the % may be the effect or the level left; method in brief: as §3
[21] = tested on: Mus musculus; assay: Analgesic activity in OF1 mouse assessed as decrease in hindpaw licking at 50 mg/kg ,po administered 20 mins prior to formalin challenge by formalin test; type: functional; parameters: scale not given: the % may be the effect or the level left; method in brief: as §3
[22] = tested on: Mus musculus; assay: Antinociceptive activity in OF1 mouse assessed as increase in jump latency at 150 mg/kg, po by hot plate test; type: functional, organism-based; method in brief: as §6
[23] = tested on: Mus musculus; assay: Antinociceptive activity in OF1 mouse assessed as increase in jump latency at 10 mg/kg, iv by hot plate test; type: functional, organism-based; method in brief: as §5
[24] = tested on: Mus musculus; assay: Analgesic activity in OF1 mouse assessed as decrease in hindpaw licking at 50 mg/kg ,po administered 120 mins prior to formalin challenge by formalin test; type: functional; method in brief: as §3
[25] = tested on: Plasma; assay: Prodrug conversion in Sprague-Dawley rat plasma assessed as formation of 1-{1-[2-(Carboxymethyl-carbamoyl)-3-phenyl-propyldisulfanylmethyl]-3-methylsulfanyl-propylcarbamoyloxy}-ethyl isobutyrate at 800 uM incubated for 1 to 60 mins by LC/MS analysis; type: ADME, cell-free; method in brief: as §4
[26] = tested on: Plasma; assay: Prodrug conversion in Sprague-Dawley rat plasma assessed as formation of (S)-2-((S)-3-(((S)-2-amino-4-(methylthio)butyl)disulfanyl)-2-benzylpropanamido)propanoic acid at 800 uM incubated for 1 to 60 mins by LC/MS analysis; type: ADME, cell-free; method in brief: as §4
[27] = tested on: Plasma; assay: Prodrug conversion in Sprague-Dawley rat plasma assessed as formation of PL37 at 800 uM incubated for 1 to 60 mins by LC/MS analysis; type: ADME, cell-free; method in brief: as §4
[28] = biological target: Neprilysin (Homo sapiens, UniProt P08473); assay: Inhibition of recombinant human Neprilysin using Suc-Ala-Ala-Phe-AMC as substrate preincubated for 30 mins followed by substrate addition measured after 30 mins by fluorometry
Sequence of Neprilysin (P08473 whole entry): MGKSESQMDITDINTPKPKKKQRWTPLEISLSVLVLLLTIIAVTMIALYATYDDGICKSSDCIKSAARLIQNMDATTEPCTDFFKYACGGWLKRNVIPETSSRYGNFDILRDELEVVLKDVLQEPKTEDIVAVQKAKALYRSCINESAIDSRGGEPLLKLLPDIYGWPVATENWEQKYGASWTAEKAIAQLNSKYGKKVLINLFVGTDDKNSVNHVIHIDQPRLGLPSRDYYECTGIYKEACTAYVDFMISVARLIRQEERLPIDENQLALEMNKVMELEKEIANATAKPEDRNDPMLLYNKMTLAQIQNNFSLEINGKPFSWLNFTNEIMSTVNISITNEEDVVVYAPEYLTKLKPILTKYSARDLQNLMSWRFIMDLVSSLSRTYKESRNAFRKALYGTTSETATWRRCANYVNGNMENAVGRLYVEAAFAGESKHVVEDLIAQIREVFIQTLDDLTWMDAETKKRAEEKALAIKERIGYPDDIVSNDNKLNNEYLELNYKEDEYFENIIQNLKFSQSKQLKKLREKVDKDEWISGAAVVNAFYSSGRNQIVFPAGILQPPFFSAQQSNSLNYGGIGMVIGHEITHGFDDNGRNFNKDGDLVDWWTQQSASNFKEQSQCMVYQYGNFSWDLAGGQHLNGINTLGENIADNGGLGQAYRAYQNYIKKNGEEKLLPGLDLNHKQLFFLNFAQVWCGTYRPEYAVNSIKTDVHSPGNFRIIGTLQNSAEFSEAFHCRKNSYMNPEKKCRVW

Sequence of Aminopeptidase N (P15144 whole entry): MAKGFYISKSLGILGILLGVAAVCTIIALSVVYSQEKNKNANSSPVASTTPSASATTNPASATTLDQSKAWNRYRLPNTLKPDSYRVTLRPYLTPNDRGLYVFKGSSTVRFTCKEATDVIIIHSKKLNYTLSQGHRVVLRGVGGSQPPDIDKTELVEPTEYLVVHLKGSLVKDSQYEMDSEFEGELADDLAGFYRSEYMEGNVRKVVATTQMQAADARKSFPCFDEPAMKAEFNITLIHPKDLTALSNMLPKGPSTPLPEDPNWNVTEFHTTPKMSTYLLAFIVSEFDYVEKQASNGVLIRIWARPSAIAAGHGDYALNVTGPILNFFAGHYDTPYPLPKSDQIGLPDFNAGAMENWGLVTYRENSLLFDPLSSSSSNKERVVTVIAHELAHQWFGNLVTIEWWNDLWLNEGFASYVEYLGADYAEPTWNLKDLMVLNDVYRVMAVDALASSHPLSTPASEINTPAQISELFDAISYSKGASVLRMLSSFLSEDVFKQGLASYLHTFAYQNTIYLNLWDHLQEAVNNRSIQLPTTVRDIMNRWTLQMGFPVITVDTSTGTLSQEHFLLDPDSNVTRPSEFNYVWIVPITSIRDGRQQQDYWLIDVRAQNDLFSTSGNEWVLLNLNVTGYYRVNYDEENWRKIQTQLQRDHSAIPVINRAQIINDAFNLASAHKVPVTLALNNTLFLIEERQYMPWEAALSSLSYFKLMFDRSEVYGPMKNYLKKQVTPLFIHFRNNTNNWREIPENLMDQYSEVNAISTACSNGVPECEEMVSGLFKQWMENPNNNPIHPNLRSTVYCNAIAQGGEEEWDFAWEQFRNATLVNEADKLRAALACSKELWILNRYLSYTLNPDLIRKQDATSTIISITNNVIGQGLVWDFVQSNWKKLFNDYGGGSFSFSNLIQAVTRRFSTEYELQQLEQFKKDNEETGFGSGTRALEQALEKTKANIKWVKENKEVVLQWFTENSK

Row | Compound | Activity [3] | Activity [6] | Activity [7] | Activity [8] | Activity [11] | other results
1 | CSCC[C@@H](CSSC[C@@H](Cc1ccccc1)C(=O)NCC(=O)O)NC(=O)OC(C)OC(=O)C(C)C (some centres undefined) | 31% | 34% | inactive | inactive | inactive | Activity [1]: 56%; Activity [2]: 100%; Drug metabolism [4]: metabolite_detected; Activity [5]: 64%; Activity [9]: 18%; Activity [10]: Active
2 | C[S+]([O-])CC[C@H](N)CSSC[C@@H](Cc1ccccc1)C(=O)NCC(=O)O (some centres undefined) | – | – | – | – | Active | –
3 | CSCC[C@H](N)CSSC[C@@H](Cc1ccccc1)C(=O)NCC(=O)O | – | – | – | – | Active | Drug metabolism [4]: metabolite_detected
4 | C[S+]([O-])CC[C@H](N)CSSC[C@@H](Cc1ccccc1)C(=O)NCC(=O)OCc1ccccc1 (some centres undefined) | – | – | – | – | Active | –
5 | CSCC[C@H](N)CSSC[C@@H](Cc1ccccc1)C(=O)NCC(=O)OCc1ccccc1 | – | – | – | – | Active | –
6 | C[S+]([O-])CC[C@H](N)CSSCC1(C(=O)N[C@@H](CC(=O)O)C(=O)O)CCCC1 (some centres undefined) | – | – | – | – | Active | –
7 | O=C(O)CNC(=O)C(CS)Cc1ccccc1 (centres undefined) [THIORPHAN] | – | – | – | – | – | Ki [12]: > 10 µM
8 | CCOC(=O)OC(C)OC(=O)CNC(=O)[C@@H](CSSC[C@H](CC[S+](C)[O-])NC(=O)OC(C)OC(=O)C(C)C)Cc1ccccc1 (some centres undefined) | 38% | 39% | inactive | inactive | inactive | –
9 | CCOC(=O)OC(C)OC(=O)CNC(=O)[C@@H](CSSC[C@@H](N)CC[S+](C)[O-])Cc1ccccc1 (some centres undefined) | – | – | – | – | Active | –
10 | CC(OC(=O)N[C@@H](CC[S+](C)[O-])CSSC[C@@H](Cc1ccccc1)C(=O)NCC(=O)O)OC(=O)C(C)C (some centres undefined) | 38% | 39% | inactive | inactive | inactive | Activity [13]: 40%; Activity [14]: Dose-dependent effect; Activity [15]: Active; Activity [16]: 63%; Activity [17]: Dose-dependent effect; Activity [18]: Dose-dependent effect; Activity [19]: 52%
11 | CSCC[C@@H](CSSC[C@@H](Cc1ccccc1)C(=O)NCC(=O)OCc1ccccc1)NC(=O)OC(C)OC(=O)C(C)C (some centres undefined) | 26% | 34% | inactive | inactive | inactive | –
12 | CCOC(=O)OC(C)OC(=O)CNC(=O)[C@@H](CSSC[C@@H](N)CCSC)Cc1ccccc1.O=C(O)/C=C/C(=O)O (some centres undefined) | – | – | – | – | – | Activity [20]: 31%; Activity [21]: 62%; Activity [22]: Active; Activity [23]: Active; Activity [24]: inactive
13 | CC(OC(=O)N[C@@H](CC[S+](C)[O-])CSSCC1(C(=O)N[C@@H](CC(=O)O)C(=O)O)CCCC1)OC(=O)C(C)C (some centres undefined) | 47% | 46% | inactive | inactive | inactive | –
14 | CCOC(=O)OC(C)OC(=O)CNC(=O)[C@@H](CSSC[C@H](CCSC)NC(=O)OC(C)OC(=O)C(C)C)Cc1ccccc1 (some centres undefined) | 30% | 32% | inactive | – | – | Activity [20]: 56%; Activity [21]: 25%; Activity [22]: inactive; Activity [23]: inactive; Drug metabolism [25]: metabolite_detected; Drug metabolism [26]: metabolite_detected; Activity [24]: 31%; Drug metabolism [27]: metabolite_notdetected
15 | C[S+]([O-])CC[C@H](N)CS (some centres undefined) | – | – | – | – | – | Ki [28]: > 10 µM
16 | CC(OC(=O)N[C@@H](CC[S+](C)[O-])CSSC[C@@H](Cc1ccccc1)C(=O)NCC(=O)OCc1ccccc1)OC(=O)C(C)C (some centres undefined) | 38% | 39% | inactive | inactive | inactive | –
17 | O=C(O)C[C@H](NC(=O)C1(CS)CCCC1)C(=O)O | – | – | – | – | – | Ki [12]: > 10 µM

Reference: ChEMBL document CHEMBL3627676, “Modulation of disulfide dual ENKephalinase inhibitors (DENKIs) activity by a transient N-protection for pain alleviation by oral route” (Eur J Med Chem, 2015)
